Measurements from publication PMC7526717 (Journal of Clinical Oncology, 2020).
Values joined by “and” are separate entries in the source; they are usually repeats but may differ in a detail not shown here. Equal values may be shown once. “Also recorded” adds a separate entry of the source. Read-outs that look alike come from different tables or passages of the source.

Experiments:
[1] = Plasma pharmacokinetics in patients; format: in vivo, human
[2] = Phase I study safety: TEAEs, DLTs, MTD; format: in vivo, human; settings: for MTD: maximum dose evaluated 200 mg twice a day
Outline: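 Oral test compound was given at 20-200 mg twice a day or 100-250 mg once daily in 28-day cycles, using pharmacologically guided 3 + 3 escalation. A level was safe with zero DLTs in three or one in six patients. AEs were recorded from consent to 30 days after last dose and investigator-graded by CTCAE v4.03. Safety population: all patients dosed.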

PDGFRB = settings: cited from earlier work
TIE2 = settings: cited from earlier work
[3] = system: advanced gastrointestinal stromal tumor (GIST); assay: Phase I study efficacy, investigator assessed, RECIST version 1.1; format: in vivo, human; settings: 150 mg once daily
Outline: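 Patients with advanced GIST after ≥1 prior systemic therapy received oral test compound 150 mg once daily in 28-day cycles, in dose-escalation or expansion. Imaging at screening, after cycles 2, 4 and 6, then every three cycles and at final visit. Responses were investigator-assessed per RECIST 1.1 and confirmed about 28 days later. Intent-to-treat population, grouped by line of therapy.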

BRAF = settings: cited from earlier work
VEGFR2 = settings: cited from earlier work
advanced GIST = settings: cited from earlier work
metastatic GIST = settings: first-line; cited from earlier work
GIST [4] = settings: cited from earlier work
GIST [5] = settings: cited from earlier work; remark: listed apart in the source
[6] = 150 mg once daily, cycle 1 day 15

## CCn1c(=O)c(-c2cc(NC(=O)Nc3ccccc3)c(F)cc2Br)cc2cnc(N)cc21 [DP-5439]
[1]; [6]
  accumulation: 4.6- to 5.3 fold
[1]; 15 days of dosing at 150 mg once daily
  exposure (AUC) relative to parent ripretinib: approximately 129%
[1]; single 150-mg doses
  exposure (AUC) relative to parent ripretinib: approximately 49%

## CCn1c(=O)c(-c2cc(NC(=O)Nc3ccccc3)c(F)cc2Br)cc2cnc(NC)cc21 [Ripretinib, 1-[4-bromo-5-[1-ethyl-7-(methylamino)-2-oxo-1,2-dihydro-1,6-naphthyridin-3-yl]-2-fluorophenyl]-3-phenylurea]
[2]; 100 mg twice a day (n = 12)
  DLT: asymptomatic grade 3 lipase elevation
[2]; 150 mg once daily (n = 12)
  DLT: asymptomatic grade 4 creatine phosphokinase increase
[2]; 200 mg twice a day (n = 7)
  DLT: asymptomatic grade 3 lipase elevation
[2]; GIST, 150 mg once daily
  Alopecia, Total Grades 1–4: 88 [62.0%] No. (%) and 88 (62.0%) No. (%)
  Constipation, Total Grades 1–4: 56 [39.4%] No. (%)
  Decreased appetite, Total Grades 1–4: 48 [33.8%] No. (%)
  Diarrhea, Total Grades 1–4: 47 [33.1%] No. (%)
  Fatigue, Total Grades 1–4: 78 [54.9%] No. (%)
  Lipase increased, Grade 3/4: 25 (17.6%) No. (%)
  Myalgia, Total Grades 1–4: 69 [48.6%] No. (%)
  Nausea, Total Grades 1–4: 65 [45.8%] No. (%)
  PPES, Total Grades 1–4: 62 [43.7%] No. (%)
  TEAEs leading to a dose reduction: 26 (18.3%) patients (%)
  TEAEs leading to treatment interruption: 77 (54.2%) patients (%)
  Treatment-emergent SAE: abdominal pain: 14 [9.9%] n [%]
  Treatment-emergent SAE: cancer surgery: 7 [4.9%] n [%]
  Treatment-emergent SAE: death: 11 [7.7%] n [%]
  Treatment-emergent SAE: sepsis: 6 [4.2%] n [%]
  patients who discontinued study treatment because of PPES: no patients
[2]; GIST, 150 mg once daily, total
  Any TEAE: 142 (100%) No. (%)
[2]; all patients
  Any TEAE, grade 3 and 4: 173 (67.1%) No. (%)
  Any TEAE, grade All: 257 (99.6%) No. (%)
  TEAEs leading to a dose reduction: 38 (14.7%) patients (%)
  TEAEs leading to treatment interruption: 127 (49.2%) patients (%)
  Treatment-emergent SAE: abdominal pain: 17 [6.6%] n [%]
  Treatment-emergent SAE: cancer surgery: 10 [3.9%] n [%]
  Treatment-emergent SAE: death: 16 [6.2%] n [%]
  Treatment-emergent SAE: dyspnea: 8 [3.1%] n [%]
  discontinued study treatment secondary to a drug-related TEAE: 16 (6.2%) patients (%)
  treatment-emergent serious adverse event (SAE): 137 (53.1%) patients (%)
[2]; dose-escalation phase
  DLTs reported: Three
  patients at each dose level who experienced a DLT: < 33%
[2]; in vivo
  RP2D: 150 mg once daily
[2]
  MTD: no maximum tolerated dose was reached
[2]; listed as ripretinib
  MTD: not reached; also recorded: No MTD was reached
[1]; [6]
  Cmax higher compared with cycle 1 day 1: 61%
[1]; 150 mg once daily, cycle 1 day 15 vs day 1
  accumulation on the basis of AUC0-12h: 66%
[1]; human, plasma, oral, time to Tmax, single doses, fasting, cycle 1 day 1
  Tmax: 2 to 10 h
[1]; single doses with PK data for at least 10 patients
  CV% for Cmax and AUC0-24h: 35%-60%
PDGFRB
  inhibition in vitro: inhibits
TIE2
  inhibition in vitro: inhibits
[3]; fourth line or greater
  Duration of response, median (95% CI): 17.5 months
  ORR (95% CI): 7.2%
  PFS, median (95% CI): 5.5 months
  probability of PFS at 12 months: 21.2%
[3]; second line
  Duration of response, median (95% CI): 18.4 months
  ORR (95% CI): 19.4%
  PFS, median (95% CI): 10.7 months
  probability of PFS at 12 months: 33.5%
[3]; third line
  ORR (95% CI): 14.3%
  PFS, median (95% CI): 8.3 months
  probability of PFS at 12 months: 29.2%
[3]; total
  Duration of response, median (95% CI): 18.4 months
  ORR (95% CI): 11.3%
BRAF
  inhibition in vitro: inhibits
VEGFR2
  inhibition in vitro: inhibits
Advanced GIST
  mPFS: 6.3 month

## Cc1ccc(NC(=O)c2ccc(CN3CCN(C)CC3)cc2)cc1Nc1nccc(-c2cccnc2)n1 [imatinib]
Metastatic GIST
  mPFS: 1.7-2 years

## CNC(=O)c1cc(Oc2ccc(NC(=O)Nc3ccc(Cl)c(C(F)(F)F)c3)c(F)c2)ccn1 [regorafenib]
GIST [4]
  syndromes such as PPES, grade 3: 19.7%
GIST [4]; third-line
  mPFS: ~4.8 months

## CCN(CC)CCNC(=O)c1c(C)[nH]c(/C=C2\C(=O)Nc3ccc(F)cc32)c1C [sunitinib]
GIST [5]
  syndromes such as PPES, grade 3: 4%
GIST [5]; second-line
  mPFS: approximately 5.6 months
